The results in this text go back to ChEMBL document CHEMBL4411320, “Synthesis and anti-HCV activity of β-d-2'-deoxy-2'-α-chloro-2'-β-fluoro and β-d-2'-deoxy-2'-α-bromo-2'-β-fluoro nucleosides and their phosphoramidate prodrugs” (Bioorg Med Chem, 2019).

The test system of one data set is PBMC. As to the kind of experiment: (§1) Cytotoxicity against human PBMC after 6 days by trypan blue exclusion method. In kind it is cell-based. Particulars: pbmc, 144 h.
A further data set deals with Hepatitis C virus. As to the kind of experiment: Antiviral activity against HCV genotype 1b subgenomic replicon infected in human HuH7 clone B cells assessed as inhibition of viral RNA replication after 5 days by RT-PCR method. In kind it is functional, organism-based, Hepacivirus hominis. Particulars: subtype 1b, Huh-7, 120 h. In outline: (§2)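 Huh-7 cells carrying a genotype 1b subgenomic HCV replicon were exposed to compounds at concentrations […]. Total RNA was then extracted and amplified to quantify both replicon HCV RNA (antiviral read-out) and cellular ribosomal RNA (cytotoxicity read-out), in the same cultures at the same time.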
A general note: A replicon is a self-replicating genome or part of one, used to study replication in cells.

Another data set deals with CCRF-CEM. The data set can be described thus: (§3) Cytotoxicity against human CEM cells after 6 days by trypan blue exclusion method. In kind it is cell-based. Particulars: ccrf-cem, 144 h.
The test system of a further data set is Vero. As to the kind of experiment: (§4) Cytotoxicity against African green monkey Vero cells after 3 days by hemocytometric method. Particulars: chlorocebus sabaeus, vero, 72 h. Type of data set: cell-based.
The subject of a further data set is Huh-7. The data set can be described thus: (§5) Cytotoxicity against human HuH7 cells assessed as reduction in rRNA levels after 5 days by RT-PCR analysis. Particulars: huh-7, 120 h. Type of data set: cell-based. In outline: as §2
Data set [1] in a line: as §4. In kind it is cell-based. Particulars: chlorocebus sabaeus, Vero cells.
Data set [2] is described as follows: as §1. Particulars: PBMC. In kind it is cell-based.
Data set [3] can be described thus: as §3. Particulars: CEM cells. In kind it is cell-based, CCRF-CEM.
Data set [4] in a line: as §5. Type of data set: cell-based, Huh-7. Particulars: HuH7 cells. In outline: as §2

For orientation: CC50 means the concentration at which the toxic effect on the cells reaches its halfway point. A word on the EC50: it is the midpoint of the concentration-response curve. As to `Nc1ccn([C@@H]2O[C@H](CO)[C@@H](O)[C@@]2(F)Cl)c(=O)n1`, the CC50 is 9.3 µM in the data set with PBMC, 11 µM with CCRF-CEM, 63 µM with Vero and 12 µM in the data set with Huh-7. Also, the EC50 in the data set with Hepatitis C virus was greater than 10 µM.

By EC90 is commonly meant the concentration at which the effect reaches the 90% level. With `O=c1ccn([C@@H]2O[C@H](CO)[C@@H](O)[C@@]2(F)Cl)c(=O)[nH]1`, the CC50 in the data set on PBMC, in the data set on CCRF-CEM, with Vero and in the data set with Huh-7 was greater than 100 µM in each case. The EC50 with Hepatitis C virus was greater than 10 µM. Moreover, the EC90 in the data set with Hepatitis C virus was greater than 10 µM.

Turning to `Nc1ncnc2c1ncn2[C@@H]1O[C@H](CO)[C@@H](O)[C@@]1(F)Cl`, the CC50 in the data set with PBMC, in the data set with CCRF-CEM, with Vero and with Huh-7 was greater than 100 µM each time. The EC50 in the data set on Hepatitis C virus is greater than 10 µM.

For the compound `Nc1nc2c(ncn2[C@@H]2O[C@H](CO)[C@@H](O)[C@@]2(F)Cl)c(=O)[nH]1`, the CC50 in the data set on PBMC, in the data set on CCRF-CEM, with Vero and with Huh-7 was greater than 100 µM each time. The EC50 with Hepatitis C virus is greater than 10 µM. The EC90 in the data set with Hepatitis C virus was greater than 10 µM.

For the compound `CC(C)OC(=O)[C@H](C)N[P@](=O)(OC[C@H]1O[C@@H](n2cnc3c(=O)[nH]c(N)nc32)[C@](F)(Br)[C@@H]1O)Oc1ccccc1`, the CC50 in the data set on PBMC, in the data set with CCRF-CEM, in the data set on Vero and in the data set on Huh-7 was greater than 100 µM in each case. Besides, in the data set on Hepatitis C virus, the EC50 is greater than 10 µM. Further, the EC90 in the data set on Hepatitis C virus was greater than 10 µM.

For the compound `O=c1ccn([C@@H]2O[C@H](CO)[C@@H](O)[C@@]2(F)Br)c(=O)[nH]1`, the CC50 with PBMC, with CCRF-CEM, in the data set with Vero and with Huh-7 was greater than 100 µM in each case. Moreover, the EC50 with Hepatitis C virus was greater than 10 µM. Also, the EC90 in the data set on Hepatitis C virus was greater than 10 µM.

As for `Nc1nc2c(ncn2[C@@H]2O[C@H](CO)[C@@H](O)[C@@]2(F)Br)c(=O)[nH]1`, the CC50 with PBMC, with CCRF-CEM, with Vero and with Huh-7 was greater than 100 µM each time. Besides, the EC50 in the data set with Hepatitis C virus is greater than 10 µM.

Take `Nc1ccn([C@@H]2O[C@H](CO)[C@@H](O)[C@@]2(F)Br)c(=O)n1`: the CC50 was greater than 100 µM with PBMC, 3.2 µM with CCRF-CEM, 2.9 µM with Vero and 2.9 µM with Huh-7. Further, the EC50 in the data set on Hepatitis C virus was found to be 5.1 µM. In addition, the EC90 with Hepatitis C virus was greater than 10 µM.

Regarding `Nc1ncnc2c1ncn2[C@@H]1O[C@H](CO)[C@@H](O)[C@@]1(F)Br`, the CC50 in the data set with PBMC, with CCRF-CEM, with Vero and with Huh-7 was greater than 100 µM in each case. Moreover, in the data set on Hepatitis C virus, the EC50 is greater than 10 µM.

On to `CC(C)OC(=O)[C@H](C)NP(=O)(OC[C@H]1O[C@@H](n2cnc3c(N)ncnc32)[C@](F)(Br)[C@@H]1O)Oc1ccccc1` (mixture of isomers), for which the CC50 in the data set with PBMC amounted to 19 µM; in the data set with CCRF-CEM, 29 µM; in the data set with Vero, 71 µM; in the data set on Huh-7, 6.9 µM. Besides, the 50% effective concentration (EC50) in the data set on Hepatitis C virus was greater than 10 µM.

For the compound `CC(C)OC(=O)[C@H](C)NP(=O)(OC[C@H]1O[C@@H](n2ccc(=O)[nH]c2=O)[C@](F)(Cl)[C@@H]1O)Oc1ccccc1` (mixture of isomers), the CC50 is greater than 100 µM with PBMC, 90 µM in the data set on CCRF-CEM, greater than 100 µM with Vero and 1.3 µM with Huh-7. The EC50 with Hepatitis C virus worked out at 0.9 µM. Further, the EC90 with Hepatitis C virus was 3.7 µM.

Take `CC(C)OC(=O)[C@H](C)NP(=O)(OC[C@H]1O[C@@H](n2cnc3c(N)ncnc32)[C@](F)(Cl)[C@@H]1O)Oc1ccccc1` (mixture of isomers): the CC50 is 26 µM in the data set on PBMC, 15 µM with CCRF-CEM, greater than 100 µM in the data set with Vero and 1.6 µM in the data set on Huh-7. The EC50 in the data set on Hepatitis C virus was 2.7 µM. In addition, the EC90 with Hepatitis C virus was no less than 10 µM.

In the case of `CC(C)OC(=O)[C@H](C)NP(=O)(OC[C@H]1O[C@@H](n2ccc(=O)[nH]c2=O)[C@](F)(Br)[C@@H]1O)Oc1ccccc1` (mixture of isomers), in the data set with Hepatitis C virus, the EC50 amounted to 0.4 µM and the EC90 came out at 2 µM. The same compound displayed a CC50 at 72 h in data set [1] greater than 100 µM. For the same compound, in the data set on Huh-7, the CC50 came out at 8 µM.

Regarding `CC(C)OC(=O)[C@H](C)NP(=O)(OC[C@H]1O[C@@H](n2ccc(N)nc2=O)[C@](F)(Br)[C@@H]1O)Oc1ccccc1` (mixture of isomers), the CC50 is greater than 100 µM in the data set on PBMC, greater than 100 µM in the data set on CCRF-CEM, greater than 100 µM in the data set with Vero and 6.8 µM in the data set with Huh-7. Besides, the EC50 in the data set with Hepatitis C virus amounted to 2.4 µM. Besides, in the data set with Hepatitis C virus, the EC90 was no less than 10 µM.

With `CC(C)OC(=O)[C@H](C)NP(=O)(OC[C@H]1O[C@@H](n2ccc(N)nc2=O)[C@](F)(Cl)[C@@H]1O)Oc1ccccc1` (mixture of isomers), the CC50 with PBMC is greater than 100 µM; with CCRF-CEM, greater than 100 µM; in the data set on Vero, greater than 100 µM; in the data set on Huh-7 it was 23 µM. In addition, in the data set with Hepatitis C virus, the EC50 worked out at 0.7 µM. Also, the EC90 with Hepatitis C virus was found to be 3.4 µM.

In the case of `CC(C)OC(=O)[C@H](C)NP(=O)(OC[C@H]1O[C@@H](n2cnc3c(=O)[nH]c(N)nc32)[C@](F)(Cl)[C@@H]1O)Oc1ccccc1` (mixture of isomers), the CC50 in the data set on PBMC is greater than 100 µM; with CCRF-CEM, 84 µM; with Vero it was greater than 100 µM; in the data set on Huh-7, greater than 100 µM. Further, the EC50 in the data set on Hepatitis C virus is greater than 10 µM.

Take `CC(C)OC(=O)[C@H](C)N[P@](=O)(OC[C@H]1O[C@@H](n2ccc(=O)[nH]c2=O)[C@](C)(F)[C@@H]1O)Oc1ccccc1` [SOFOSBUVIR]: the CC50 at 144 h in data set [2] is greater than 100 µM. In the data set with Hepatitis C virus, the EC50 turned out to be 0.05 µM and the EC90 was 0.37 µM. Moreover, the CC50 at 144 h in [3] was greater than 100 µM. The CC50 at 72 h in data set [1] was greater than 100 µM. For the same compound, the CC50 at 120 h in data set [4] was greater than 100 µM.
